Assay results taken from ChEMBL document CHEMBL2034971, “Appraisal of GABA and PABA as linker: design and synthesis of novel benzamide based histone deacetylase inhibitors” (Eur J Med Chem, 2012).

Assays:
Histone deacetylase 1 = Histone deacetylase 1 (Homo sapiens, UniProt Q13547); assay: Inhibition of HDAC1 using Fluor de Lys as substrate by fluorescence analysis
HCT-116 = assay: Growth inhibition of human HCT116 cells after 2 days by MTT assay; type: functional; settings: HCT-116, 48 h; for CC50: read-out: LC50 (the source's name)
U-251 = assay: Growth inhibition of human U251 cells after 2 days by MTT assay; type: functional; settings: U-251, 48 h
[1] = Antitumor activity against mouse EAC cells allografted in Swiss albino mouse assessed as decrease in tumor weight at 0.2 mmol/kg, ip administered from day 1 to day 7 every 24 hrs; type: functional; settings: Ehrlich
How it was run: (§1)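 EAC cells kept by intraperitoneal passage in Swiss albino mice (18-20 g, 10 weeks) every 10 days; 9-day-old cells in isotonic saline adjusted to 10×10^6 cells/mL, 0.1 mL per 10 g injected ip on day 0. Seven daily ip doses in PBS pH 7.2 (0.1 mL/10 g), days 1-7; vehicle control. Day 8 sacrifice after 6 h fast.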

[2] = Antitumor activity against mouse EAC cells allografted in Swiss albino mouse assessed as decrease in tumor cell at 0.2 mmol/kg, ip administered from day 1 to day 7 every 24 hrs; type: functional; settings: Ehrlich; how it was run: as §1
[3] = target: T1, NAD-dependent protein deacetylase sirtuin-1 (Homo sapiens, UniProt Q96EB6); assay: Inhibition of SIRT1
T1 sequence (Q96EB6 whole entry): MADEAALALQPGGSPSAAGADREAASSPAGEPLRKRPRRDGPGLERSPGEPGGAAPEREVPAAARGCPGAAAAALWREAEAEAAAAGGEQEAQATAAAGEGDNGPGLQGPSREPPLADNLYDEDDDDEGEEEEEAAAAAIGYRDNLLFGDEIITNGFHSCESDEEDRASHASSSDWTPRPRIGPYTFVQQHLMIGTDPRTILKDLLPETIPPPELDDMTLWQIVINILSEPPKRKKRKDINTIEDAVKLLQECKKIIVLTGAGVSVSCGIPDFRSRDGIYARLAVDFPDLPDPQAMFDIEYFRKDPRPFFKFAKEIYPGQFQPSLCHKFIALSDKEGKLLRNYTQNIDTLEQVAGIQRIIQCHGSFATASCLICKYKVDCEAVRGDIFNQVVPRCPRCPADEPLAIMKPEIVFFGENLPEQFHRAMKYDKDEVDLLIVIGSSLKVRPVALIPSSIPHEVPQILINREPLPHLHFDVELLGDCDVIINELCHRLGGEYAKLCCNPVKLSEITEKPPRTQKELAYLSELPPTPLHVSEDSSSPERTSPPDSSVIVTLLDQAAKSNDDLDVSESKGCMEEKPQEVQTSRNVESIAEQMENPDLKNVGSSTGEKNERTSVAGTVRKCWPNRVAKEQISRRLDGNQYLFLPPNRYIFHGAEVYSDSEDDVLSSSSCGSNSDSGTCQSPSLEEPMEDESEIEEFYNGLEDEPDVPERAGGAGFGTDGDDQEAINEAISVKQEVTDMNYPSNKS

[4] = Antitumor activity against mouse EAC cells allografted in Swiss albino mouse assessed as decrease in tumor cell at 1 mg/kg, ip administered from day 1 to day 7 every 24 hrs; type: functional; settings: Ehrlich, route intraperitoneal; how it was run: as §1
[5] = Antitumor activity against mouse EAC cells allografted in Swiss albino mouse assessed as decrease in tumor weight at 1 mg/kg, ip administered from day 1 to day 7 every 24 hrs; type: functional; settings: Ehrlich, route intraperitoneal; how it was run: as §1

Histone deacetylase 1, sequence (Q13547 whole entry): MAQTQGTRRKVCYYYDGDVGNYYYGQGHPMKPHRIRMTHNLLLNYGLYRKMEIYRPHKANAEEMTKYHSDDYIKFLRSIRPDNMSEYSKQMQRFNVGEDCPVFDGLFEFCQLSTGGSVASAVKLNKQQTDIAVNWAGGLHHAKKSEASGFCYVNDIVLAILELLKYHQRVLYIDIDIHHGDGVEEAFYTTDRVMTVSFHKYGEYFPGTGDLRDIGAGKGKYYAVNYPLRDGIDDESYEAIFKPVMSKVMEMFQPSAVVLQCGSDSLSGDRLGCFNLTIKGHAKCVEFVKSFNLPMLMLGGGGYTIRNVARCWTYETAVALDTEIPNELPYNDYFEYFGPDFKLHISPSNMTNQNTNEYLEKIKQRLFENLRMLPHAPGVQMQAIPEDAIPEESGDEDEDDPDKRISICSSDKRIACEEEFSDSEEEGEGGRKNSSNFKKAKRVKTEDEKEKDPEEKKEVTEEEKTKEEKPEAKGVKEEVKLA

SMILES | IC50 (Histone deacetylase 1) | GI50 (HCT-116) | TGI (HCT-116) | CC50 (HCT-116) | GI50 (U-251) | LC50 (concentration killing 50% of cells) (U-251) | TGI (U-251) | inhibition in vivo at 200 µmol/kg [1] | inhibition in vivo at 200 µmol/kg [2] | IC50 [3] | inhibition in vivo at 1 mg/kg [4] | inhibition in vivo at 1 mg/kg [5]
Nc1ccccc1NC(=O)CCCNCC(=O)Nc1ccc(Cl)cc1 | 1.4 µM | 5.5 µM | 45 µM | > 100 µM | 11.4 µM | > 100 µM | 75 µM | 72.7% | 75% |  |  | 
Nc1ccccc1NC(=O)CCCNCC(=O)Nc1cc(Cl)ccc1Cl | 8.9 µM | 31 µM | 78 µM | > 100 µM | 44 µM | > 100 µM | > 100 µM | 50% | 50.9% |  |  | 
Nc1ccccc1NC(=O)CCCNCC(=O)Nc1ccc(Br)cc1 | 1.7 µM | 7.7 µM | 55.5 µM | > 100 µM | 10.4 µM | > 100 µM | 80 µM | 73.8% | 68.7% |  |  | 
Nc1ccccc1NC(=O)CCCNCC(=O)Nc1ccccc1 | 9.2 µM | 70.4 µM | > 100 µM | > 100 µM | > 100 µM | > 100 µM | > 100 µM | 25% | 19.1% |  |  | 
Nc1ccccc1NC(=O)CCCNCC(=O)Nc1cccc([N+](=O)[O-])c1 | 2.3 µM | 0.9 µM | 22.5 µM | > 100 µM | 15 µM | > 100 µM | 93.5 µM | 40.6% | 36% |  |  | 
Nc1ccccc1NC(=O)c1ccc(NCC(=O)Nc2cc(Cl)ccc2Cl)cc1 | 8.6 µM | 7.9 µM | 66 µM | > 100 µM | 38.6 µM | > 100 µM | > 100 µM | 58.3% | 56.2% |  |  | 
Nc1ccccc1NC(=O)c1ccc(NCC(=O)Nc2ccccc2[N+](=O)[O-])cc1 | 2 µM | 3.5 µM | 25 µM | > 100 µM | 18 µM | > 100 µM | 83 µM | 12.9% | 19.7% |  |  | 
COc1ccc(NC(=O)CNCCCC(=O)Nc2ccccc2N)cc1 | 3.6 µM | 8.6 µM | 44 µM | > 100 µM | 34 µM | > 100 µM | > 100 µM | 63.8% | 63.3% |  |  | 
Nc1ccccc1NC(=O)CCCNCC(=O)Nc1ccccc1[N+](=O)[O-] | 3.1 µM | 2.8 µM | 32 µM | > 100 µM | 32 µM | > 100 µM | > 100 µM | 41.3% | 10.5% |  |  | 
Nc1ccccc1NC(=O)c1ccc(NCC(=O)Nc2ccc(Br)cc2)cc1 | 1.6 µM | 6.8 µM | 47.5 µM | > 100 µM | 10.8 µM | > 100 µM | 45 µM | 76.3% | 73.5% |  |  | 
Nc1ccccc1NC(=O)c1ccc(NCC(=O)Nc2ccc([N+](=O)[O-])cc2)cc1 | 0.7 µM | 0.6 µM | 6.5 µM | > 100 µM | 8.2 µM | > 100 µM | 42.5 µM | 83.3% | 77.5% |  |  | 
Nc1ccccc1NC(=O)CCCNCC(=O)Nc1ccc([N+](=O)[O-])cc1 | 0.9 µM | 0.6 µM | 8.5 µM | > 100 µM | 9.4 µM | > 100 µM | 66 µM | 78.5% | 76.5% |  |  | 
Cc1ccc(NC(=O)CNc2ccc(C(=O)Nc3ccccc3N)cc2)cc1 | 4.5 µM | 12.6 µM | > 100 µM | > 100 µM | 84 µM | > 100 µM | > 100 µM | 43.3% | 25.2% |  |  | 
Cc1ccc(NC(=O)CNCCCC(=O)Nc2ccccc2N)cc1 | 7.5 µM | 17.9 µM | > 100 µM | > 100 µM | 57 µM | > 100 µM | > 100 µM | 42.8% | 18.9% |  |  | 
Nc1ccccc1NC(=O)CCCNCC(=O)Nc1ccccc1Cl | 2.9 µM | 21.8 µM | > 100 µM | > 100 µM | 28.6 µM | > 100 µM | > 100 µM | 21.4% | 12.7% |  |  | 
Nc1ccccc1NC(=O)c1ccc(CNC(=O)OCc2cccnc2)cc1 [ENTINOSTAT] |  | 0.6 µM | > 100 µM | > 100 µM | 6.5 µM |  | 40 µM |  |  | > 100 µM |  | 
Nc1ccccc1NC(=O)c1ccc(NCC(=O)Nc2ccccc2)cc1 | 7.4 µM | 45.3 µM | > 100 µM | > 100 µM | 65 µM | > 100 µM | > 100 µM | 18.5% | 30.5% |  |  | 
Nc1ccccc1NC(=O)c1ccc(NCC(=O)Nc2cccc(Cl)c2)cc1 | 2.5 µM | 11.5 µM | > 100 µM | > 100 µM | 15.4 µM | > 100 µM | 88 µM | 68.4% | 51.7% |  |  | 
Nc1ccccc1NC(=O)c1ccc(NCC(=O)Nc2cccc([N+](=O)[O-])c2)cc1 | 1.4 µM | 1.1 µM | 9 µM | > 100 µM | 13.5 µM | > 100 µM | 52 µM | 67.6% | 40.4% |  |  | 
CO[C@@]12[C@H](COC(N)=O)C3=C(C(=O)C(C)=C(N)C3=O)N1C[C@@H]1N[C@@H]12 [MITOMYCIN] |  |  |  |  |  |  |  |  |  |  | 100% | 100%
Nc1ccccc1NC(=O)c1ccc(NCC(=O)Nc2ccccc2Cl)cc1 | 2.9 µM | 9.5 µM | > 100 µM | > 100 µM | 24.2 µM | > 100 µM | > 100 µM | 43.3% | 31.4% |  |  | 
Nc1ccccc1NC(=O)c1ccc(NCC(=O)Nc2ccc(Cl)cc2)cc1 | 1 µM | 4.2 µM | 62.5 µM | > 100 µM | 9.4 µM | > 100 µM | 62.5 µM | 79.4% | 73.3% |  |  | 
Nc1ccccc1NC(=O)CCCNCC(=O)Nc1cccc(Cl)c1 | 1.8 µM | 11.6 µM | 75 µM | > 100 µM | 19.5 µM | > 100 µM | > 100 µM | 32.1% | 22.5% |  |  | 
COc1ccc(NC(=O)CNc2ccc(C(=O)Nc3ccccc3N)cc2)cc1 | 3.1 µM | 7.5 µM | 38 µM | > 100 µM | 25.5 µM | > 100 µM | > 100 µM | 66.6% | 62.3% |  |  | 
